From ChEMBL document CHEMBL5724801, “EUbOPEN Chemogenomics Library - Multiplex” (2024)
Where “and” joins values, the source holds several entries; their conditions need not be identical. Identical values can stand only once.

System: U2OS
Assay: Multiplex assay against U2OS
Assay type: toxicity, cell-based
Conditions: human
Summary of the method: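 Compound was added to live cells that had been stained at seeding with Hoechst33342, BioTracker Green Microtubule Cytoskeleton Dye, MitoTracker Red and Annexin V Alexa Fluor 680, and imaging followed on a CQ1 microscope at 37°C and 5% CO2. CellPathfinder machine-learning gating divided cells into Hoechst high-intensity objects or normal cells, normal cells into healthy, pyknosed or fragmented nuclei, and pyknosed cells into mitotic or apoptotic. Tubulin, mitochondrial-mass and membrane-permeability phenotypes are per cents of healthy-nucleus cells.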

[1] = 12 h, 1 µM, compound concentration 1 uM
[2] = 12 h, 10 µM, compound concentration 10 uM
[3] = 24 h, 1 µM, compound concentration 1 uM
[4] = 24 h, 10 µM, compound concentration 10 uM
[5] = 48 h, 1 µM, compound concentration 1 uM
[6] = 48 h, 10 µM, compound concentration 10 uM

S=C(NCCCc1c[nH]cn1)NCCCN(Cc1ccc(Cl)c(Cl)c1)c1ccc(Br)cn1
Population Apoptotic (%) [1]: 75% and 80%
Population Fragmented Nuclei (%) [1]: 27% and 20%
Population Healthy Nuclei (%) [1]: 63% and 68%
Population Hoechst High Intensity Objects (%) [1]: 2% and 3%
Population Membrane Permeable-Phenotype (%) [1]: 13% and 6%
Population Mitochondria Different-Phenotype (%) [1]: 2% and 9%
Population Mitotic Cells (%) [1]: 25% and 20%
Population Normal (%) [1]: 97% and 96%
Population Pyknosed Nuclei (%) [1]: 9% and 11%
Population Tubulin-Different-Phenotype (%) [1]: 6% and 1%
Total Cell Count [1]: 228 and 93
Population Apoptotic (%) [2]: 66% and 58%
Population Fragmented Nuclei (%) [2]: 27% and 24%
Population Healthy Nuclei (%) [2]: 46%
Population Hoechst High Intensity Objects (%) [2]: 6% and 0%
Population Membrane Permeable-Phenotype (%) [2]: 86% and 84%
Population Mitochondria Different-Phenotype (%) [2]: 26% and 60%
Population Mitotic Cells (%) [2]: 33% and 41%
Population Normal (%) [2]: 93% and 100%
Population Pyknosed Nuclei (%) [2]: 26% and 29%
Population Tubulin-Different-Phenotype (%) [2]: 83% and 89%
Total Cell Count [2]: 220 and 82
Population Apoptotic (%) [3]: 81% and 100%
Population Fragmented Nuclei (%) [3]: 22% and 30%
Population Healthy Nuclei (%) [3]: 69% and 65%
Population Hoechst High Intensity Objects (%) [3]: 3% and 1%
Population Membrane Permeable-Phenotype (%) [3]: 11% and 7%
Population Mitochondria Different-Phenotype (%) [3]: 3% and 5%
Population Mitotic Cells (%) [3]: 18% and 0%
Population Normal (%) [3]: 96% and 98%
Population Pyknosed Nuclei (%) [3]: 8% and 4%
Population Tubulin-Different-Phenotype (%) [3]: 9% and 3%
Total Cell Count [3]: 285 and 125
Population Apoptotic (%) [4]: 62% and 60%
Population Fragmented Nuclei (%) [4]: 33% and 29%
Population Healthy Nuclei (%) [4]: 38% and 40%
Population Hoechst High Intensity Objects (%) [4]: 5% and 2%
Population Membrane Permeable-Phenotype (%) [4]: 59% and 77%
Population Mitochondria Different-Phenotype (%) [4]: 17% and 32%
Population Mitotic Cells (%) [4]: 37% and 39%
Population Normal (%) [4]: 94% and 97%
Population Pyknosed Nuclei (%) [4]: 28% and 29%
Population Tubulin-Different-Phenotype (%) [4]: 54% and 64%
Total Cell Count [4]: 227 and 79
Population Apoptotic (%) [5]: 83% and 87%
Population Fragmented Nuclei (%) [5]: 17% and 28%
Population Healthy Nuclei (%) [5]: 74% and 60%
Population Hoechst High Intensity Objects (%) [5]: 1% and 0%
Population Membrane Permeable-Phenotype (%) [5]: 5%
Population Mitochondria Different-Phenotype (%) [5]: 3%
Population Mitotic Cells (%) [5]: 16% and 12%
Population Normal (%) [5]: 98% and 99%
Population Pyknosed Nuclei (%) [5]: 7% and 11%
Population Tubulin-Different-Phenotype (%) [5]: 2% and 3%
Total Cell Count [5]: 409 and 211
Population Apoptotic (%) [6]: 70% and 73%
Population Fragmented Nuclei (%) [6]: 43% and 50%
Population Healthy Nuclei (%) [6]: 8% and 15%
Population Hoechst High Intensity Objects (%) [6]: 21% and 15%
Population Membrane Permeable-Phenotype (%) [6]: 46% and 57%
Population Mitochondria Different-Phenotype (%) [6]: 20% and 42%
Population Mitotic Cells (%) [6]: 29% and 26%
Population Normal (%) [6]: 78% and 84%
Population Pyknosed Nuclei (%) [6]: 47% and 33%
Population Tubulin-Different-Phenotype (%) [6]: 26% and 57%
Total Cell Count [6]: 230 and 105

CN1CCC(C(=O)c2cccc(NC(=O)c3c(F)cc(F)cc3F)n2)CC1
Population Apoptotic (%) [1]: 90% and 57%
Population Fragmented Nuclei (%) [1]: 20%
Population Healthy Nuclei (%) [1]: 70% and 71%
Population Hoechst High Intensity Objects (%) [1]: 2% and 1%
Population Membrane Permeable-Phenotype (%) [1]: 8% and 9%
Population Mitochondria Different-Phenotype (%) [1]: 3% and 11%
Population Normal (%) [1]: 97% and 98%
Population Pyknosed Nuclei (%) [1]: 9% and 7%
Population Tubulin-Different-Phenotype (%) [1]: 5% and 6%
Total Cell Count [1]: 218 and 89
Population Apoptotic (%) [2]: 65% and 64%
Population Fragmented Nuclei (%) [2]: 27% and 14%
Population Healthy Nuclei (%) [2]: 63% and 68%
Population Hoechst High Intensity Objects (%) [2]: 1%
Population Membrane Permeable-Phenotype (%) [2]: 14% and 15%
Population Mitochondria Different-Phenotype (%) [2]: 13% and 18%
Population Mitotic Cells (%) [2]: 34% and 35%
Population Normal (%) [2]: 98%
Population Pyknosed Nuclei (%) [2]: 9% and 16%
Population Tubulin-Different-Phenotype (%) [2]: 12% and 15%
Total Cell Count [2]: 270 and 103
Population Apoptotic (%) [3]: 85% and 72%
Population Fragmented Nuclei (%) [3]: 22% and 18%
Population Healthy Nuclei (%) [3]: 67% and 71%
Population Hoechst High Intensity Objects (%) [3]: 2% and 0%
Population Membrane Permeable-Phenotype (%) [3]: 4% and 6%
Population Mitochondria Different-Phenotype (%) [3]: 3% and 10%
Population Mitotic Cells (%) [3]: 14% and 27%
Population Normal (%) [3]: 97% and 99%
Population Pyknosed Nuclei (%) [3]: 9%
Population Tubulin-Different-Phenotype (%) [3]: 3% and 0%
Total Cell Count [3]: 284 and 113
Population Apoptotic (%) [4]: 82% and 66%
Population Fragmented Nuclei (%) [4]: 21% and 15%
Population Healthy Nuclei (%) [4]: 68%
Population Hoechst High Intensity Objects (%) [4]: 2% and 5%
Population Membrane Permeable-Phenotype (%) [4]: 8% and 10%
Population Mitochondria Different-Phenotype (%) [4]: 9% and 15%
Population Mitotic Cells (%) [4]: 17% and 33%
Population Normal (%) [4]: 97% and 94%
Population Pyknosed Nuclei (%) [4]: 9% and 15%
Population Tubulin-Different-Phenotype (%) [4]: 5% and 10%
Total Cell Count [4]: 298 and 126
Population Apoptotic (%) [5]: 100% and 89%
Population Fragmented Nuclei (%) [5]: 17% and 29%
Population Healthy Nuclei (%) [5]: 70% and 57%
Population Hoechst High Intensity Objects (%) [5]: 2% and 5%
Population Membrane Permeable-Phenotype (%) [5]: 4% and 12%
Population Mitochondria Different-Phenotype (%) [5]: 1% and 8%
Population Mitotic Cells (%) [5]: 0% and 10%
Population Normal (%) [5]: 97% and 94%
Population Pyknosed Nuclei (%) [5]: 11% and 13%
Population Tubulin-Different-Phenotype (%) [5]: 2% and 4%
Total Cell Count [5]: 394 and 149
Population Apoptotic (%) [6]: 85%
Population Fragmented Nuclei (%) [6]: 18% and 15%
Population Healthy Nuclei (%) [6]: 69%
Population Hoechst High Intensity Objects (%) [6]: 3%
Population Membrane Permeable-Phenotype (%) [6]: 8% and 16%
Population Mitochondria Different-Phenotype (%) [6]: 3% and 10%
Population Mitotic Cells (%) [6]: 14%
Population Normal (%) [6]: 96%
Population Pyknosed Nuclei (%) [6]: 12% and 14%
Population Tubulin-Different-Phenotype (%) [6]: 3% and 8%
Total Cell Count [6]: 398 and 189
